Experimental data taken from ChEMBL document CHEMBL4382268, “Glycyrrhetinic acid derivatives containing aminophosphonate ester species as multidrug resistance reversers that block the NF-κB pathway and cell proliferation” (Bioorg Med Chem Lett, 2018).

Tests used:
[1] = Inhibition of TNF-alpha induced NF-kappaB activation in human A549 cells after 7 hrs by Bright-Glo luciferase reporter gene assay; format: cell-based
In short: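 A549 cells transiently cotransfected with an NF-κB-Luc reporter and stimulated with TNF-α. Luciferase read-out of inhibition gives IC50, the mean of at least three independent experiments each with triplicates.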

[2] = system: MG-63; assay: Antiproliferative activity against human MG63 cells after 48 hrs by MTT assay; format: functional, cell-based; details: MG-63, 48 h
In short: (§1)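 MTT read-out of antiproliferative activity across cancer lines HepG-2, NCI-H460, MGC-803, A549 and MG-63 and normal liver line HL-7702. IC50 given as mean ± S.D. of three separate experiments, each run in triplicate.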

[3] = system: HepG2; assay: Antiproliferative activity against human HepG2 cells after 48 hrs by MTT assay; format: functional, cell-based; details: HepG2, 48 h; in short: as §1
[4] = system: A549; assay: Antiproliferative activity against human A549 cells after 48 hrs by MTT assay; format: functional, cell-based; details: A549, 48 h; in short: as §1
[5] = system: L02; assay: Antiproliferative activity against human HL-7702 cells after 48 hrs by MTT assay; format: functional, cell-based; details: L02, 48 h; in short: as §1
[6] = system: MGC-803; assay: Antiproliferative activity against human MGC803 cells after 48 hrs by MTT assay; format: functional, cell-based; details: MGC-803, 48 h; in short: as §1
[7] = system: NCI-H460; assay: Antiproliferative activity against human NCI-H460 cells after 48 hrs by MTT assay; format: functional, cell-based; details: NCI-H460, 48 h; in short: as §1
[8] = Homo sapiens, A549, 7 h, read-out: IC50

| SMILES | IC50 [1, 8] [µM] | IC50 [2] [µM] | IC50 [3] [µM] | IC50 [4] [µM] | IC50 [5] [µM] | IC50 [6] [µM] | IC50 [7] [µM] | IC50 ([1]; a549) |
| --- | --- | --- | --- | --- | --- | --- | --- | --- |
| CCOP(=O)(OCC)C(Nc1ccc(CC(=O)NCCCCNC(=O)[C@@]2(C)CC[C@]3(C)CC[C@]4(C)C(=CC(=O)[C@@H]5[C@@]6(C)CC[C@H](O)C(C)(C)[C@@H]6CC[C@]54C)[C@@H]3C2)cc1)c1cccc(F)c1 (stereo partly specified) | > 30 | > 50 | > 50 | > 50 | > 50 | > 50 | > 50 | – |
| CCOP(=O)(OCC)C(Nc1ccc(CC(=O)NCCCNC(=O)[C@@]2(C)CC[C@]3(C)CC[C@]4(C)C(=CC(=O)[C@@H]5[C@@]6(C)CC[C@H](O)C(C)(C)[C@@H]6CC[C@]54C)[C@@H]3C2)cc1)c1cccc(Br)c1 (stereo partly specified) | – | > 50 | > 50 | > 50 | > 50 | > 50 | > 50 | Not Active |
| CCOP(=O)(OCC)C(Nc1ccc(CC(=O)NCCCCNC(=O)[C@@]2(C)CC[C@]3(C)CC[C@]4(C)C(=CC(=O)[C@@H]5[C@@]6(C)CC[C@H](OC(C)=O)C(C)(C)[C@@H]6CC[C@]54C)[C@@H]3C2)cc1)c1cccc(OC)c1 (stereo partly specified) | 23.4 | 36.6 | 35.3 | 27.2 | > 50 | 32.9 | 27.4 | – |
| CCOP(=O)(OCC)C(Nc1ccc(CC(=O)NCCCCNC(=O)[C@@]2(C)CC[C@]3(C)CC[C@]4(C)C(=CC(=O)[C@@H]5[C@@]6(C)CC[C@H](O)C(C)(C)[C@@H]6CC[C@]54C)[C@@H]3C2)cc1)c1cccc(OC)c1 (stereo partly specified) | 29.4 | 45.6 | 46.4 | 48.3 | > 50 | > 50 | 39.2 | – |
| CCOP(=O)(OCC)C(Nc1ccc(CC(=O)NCCCNC(=O)[C@@]2(C)CC[C@]3(C)CC[C@]4(C)C(=CC(=O)[C@@H]5[C@@]6(C)CC[C@H](O)C(C)(C)[C@@H]6CC[C@]54C)[C@@H]3C2)cc1)c1cccc(F)c1 (stereo partly specified) | – | > 50 | > 50 | > 50 | > 50 | > 50 | > 50 | Not Active |
| CCOP(=O)(OCC)C(Nc1ccc(CC(=O)NCCCCNC(=O)[C@@]2(C)CC[C@]3(C)CC[C@]4(C)C(=CC(=O)[C@@H]5[C@@]6(C)CC[C@H](OC(C)=O)C(C)(C)[C@@H]6CC[C@]54C)[C@@H]3C2)cc1)c1cccc(F)c1 (stereo partly specified) | 27.4 | 22.8 | 21.3 | 26.4 | > 50 | 21 | 28.2 | – |
| CCOP(=O)(OCC)C(Nc1ccc(CC(=O)NCCCNC(=O)[C@@]2(C)CC[C@]3(C)CC[C@]4(C)C(=CC(=O)[C@@H]5[C@@]6(C)CC[C@H](O)C(C)(C)[C@@H]6CC[C@]54C)[C@@H]3C2)cc1)c1ccc(Br)cc1 (stereo partly specified) | > 30 | 25.1 | 35.6 | 31.9 | > 50 | 35.7 | 20.3 | – |
| CCOP(=O)(OCC)C(Nc1ccc(CC(=O)NCCCCNC(=O)[C@@]2(C)CC[C@]3(C)CC[C@]4(C)C(=CC(=O)[C@@H]5[C@@]6(C)CC[C@H](OC(C)=O)C(C)(C)[C@@H]6CC[C@]54C)[C@@H]3C2)cc1)c1cccc(Br)c1 (stereo partly specified) | 27.1 | > 50 | 48.2 | 39.6 | > 50 | 41.8 | 47.6 | – |
| CCOP(=O)(OCC)C(Nc1ccc(CC(=O)NCCCNC(=O)[C@@]2(C)CC[C@]3(C)CC[C@]4(C)C(=CC(=O)[C@@H]5[C@@]6(C)CC[C@H](OC(C)=O)C(C)(C)[C@@H]6CC[C@]54C)[C@@H]3C2)cc1)c1cccc(OC)c1 (stereo partly specified) | > 30 | 39.5 | 38.2 | 39.3 | > 50 | 36.7 | 31.7 | – |
| CCOP(=O)(OCC)C(Nc1ccc(CC(=O)NCCCNC(=O)[C@@]2(C)CC[C@]3(C)CC[C@]4(C)C(=CC(=O)[C@@H]5[C@@]6(C)CC[C@H](OC(C)=O)C(C)(C)[C@@H]6CC[C@]54C)[C@@H]3C2)cc1)c1cccc(F)c1 (stereo partly specified) | > 30 | > 50 | 37.7 | 34 | > 50 | 27.2 | 29.5 | – |
| CCOP(=O)(OCC)C(Nc1ccc(CC(=O)NCCCCNC(=O)[C@@]2(C)CC[C@]3(C)CC[C@]4(C)C(=CC(=O)[C@@H]5[C@@]6(C)CC[C@H](OC(C)=O)C(C)(C)[C@@H]6CC[C@]54C)[C@@H]3C2)cc1)c1ccc(OC)cc1 (stereo partly specified) | 2.01 | 13.9 | 15.3 | 15.2 | > 50 | 16.3 | 14.1 | – |
| CCOP(=O)(OCC)C(Nc1ccc(CC(=O)NCCCCNC(=O)[C@@]2(C)CC[C@]3(C)CC[C@]4(C)C(=CC(=O)[C@@H]5[C@@]6(C)CC[C@H](O)C(C)(C)[C@@H]6CC[C@]54C)[C@@H]3C2)cc1)c1ccccc1 (stereo partly specified) | 25.1 | 27.8 | 37.1 | 33.2 | > 50 | 36.3 | 30.5 | – |
| CC[C@@]1(O)C(=O)OCc2c1cc1n(c2=O)Cc2cc3cc(O)ccc3nc2-1 [HYDROXYCAMPTOTHECIN] | – | 10.7 | – | 9.13 | 10.2 | 9.71 | 10.1 | – |
| CCOP(=O)(OCC)C(Nc1ccc(CC(=O)NCCCCNC(=O)[C@@]2(C)CC[C@]3(C)CC[C@]4(C)C(=CC(=O)[C@@H]5[C@@]6(C)CC[C@H](O)C(C)(C)[C@@H]6CC[C@]54C)[C@@H]3C2)cc1)c1ccc(OC)cc1 (stereo partly specified) | 13.1 | 17.2 | 32.2 | 25.2 | > 50 | 22.2 | 24 | – |
| CCOP(=O)(OCC)C(Nc1ccc(CC(=O)NCCCCNC(=O)[C@@]2(C)CC[C@]3(C)CC[C@]4(C)C(=CC(=O)[C@@H]5[C@@]6(C)CC[C@H](O)C(C)(C)[C@@H]6CC[C@]54C)[C@@H]3C2)cc1)c1cccc(Br)c1 (stereo partly specified) | > 30 | > 50 | > 50 | > 50 | > 50 | > 50 | > 50 | – |
| CCOP(=O)(OCC)C(Nc1ccc(CC(=O)NCCCCNC(=O)[C@@]2(C)CC[C@]3(C)CC[C@]4(C)C(=CC(=O)[C@@H]5[C@@]6(C)CC[C@H](O)C(C)(C)[C@@H]6CC[C@]54C)[C@@H]3C2)cc1)c1ccc(Br)cc1 (stereo partly specified) | 16.3 | 24.6 | 29.2 | 24.9 | > 50 | 30.9 | 25.2 | – |
| CCOP(=O)(OCC)C(Nc1ccc(CC(=O)NCCCNC(=O)[C@@]2(C)CC[C@]3(C)CC[C@]4(C)C(=CC(=O)[C@@H]5[C@@]6(C)CC[C@H](OC(C)=O)C(C)(C)[C@@H]6CC[C@]54C)[C@@H]3C2)cc1)c1ccccc1 (stereo partly specified) | 22.1 | 25.3 | 31.6 | 30.3 | > 50 | 21 | 23.2 | – |
| CCOP(=O)(OCC)C(Nc1ccc(CC(=O)NCCCNC(=O)[C@@]2(C)CC[C@]3(C)CC[C@]4(C)C(=CC(=O)[C@@H]5[C@@]6(C)CC[C@H](O)C(C)(C)[C@@H]6CC[C@]54C)[C@@H]3C2)cc1)c1ccccc1 (stereo partly specified) | 28.2 | 31 | 40.4 | 36 | > 50 | 31.1 | 46.1 | – |
| CCOP(=O)(OCC)C(Nc1ccc(CC(=O)NCCCCNC(=O)[C@@]2(C)CC[C@]3(C)CC[C@]4(C)C(=CC(=O)[C@@H]5[C@@]6(C)CC[C@H](OC(C)=O)C(C)(C)[C@@H]6CC[C@]54C)[C@@H]3C2)cc1)c1ccccc1 (stereo partly specified) | 13.2 | 20.2 | 26.3 | 23.1 | > 50 | 15.2 | 13.2 | – |
